Screening data as filed in PubChem BioAssay.
Hits are enriched below; roughly 3.3% of the tested compounds scored in any of these assays.
ABHD4 inh: inhibitors of mouse ABHD4 | inhibition, % at 8.92 µM | Q8VD66 | AID 720543 | hit rate 0.54% among 370,000 | purified mABHD4, FP-Rh probe fluorescence polarization;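 active = inhibition exceeding the mean over every tested compound plus 3 SD, cut at about 30% in these data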;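 also: 0% = plate median of compound wells and 100% = S159A mutant with DMSO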
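Material: mouse ABHD4 enzyme, wild type; Benchmarks: S159A mutant high control, sample median low control; Buffer or medium: HEPES pH 7.0, NaCl, Pluronic buffer; Signal: fluorescence polarization; Read-out: percent inhibition of probe binding, normalized to plate controls; Timing: pre-incubation 45 min, probe exposure 60 min, at 25 °C; Dosing: 8.92 µM, single dose.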
HTRA1 inh: blocks human HTRA1 serine peptidase. hit rate 0.5% among 340,000. AID 504803. inhibition, % at 5.96 µM. recombinant HTRA1, FP-rhodamine activity-based probe, fluorescence polarization; in the data active = inhibition above about 36%;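 also: 0% = enzyme with DMSO and 100% = wells lacking enzyme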
PRMT1 inh: blocks human protein arginine methyltransferase 1; inhibition, % at 2.79 µM; recombinant PRMT1, activity-based probe fluorescence polarization; hit rate 1.3% among 370,000; Q99873; AID 652257;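 active = inhibition above about 21% made by adding two undisclosed values, limit read from the data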
SIAE primary: blocks human sialic acid acetylesterase | hit rate 0.69% among 370,000 | AID 1053197 | SIAE FP-Rh probe binding, fluorescence polarization | inhibition, % at 9.66 µM | Q9HAT2;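 active = inhibition above a cutoff: mean of compounds within the control limits plus 3 SD of those, cut at about 17% in these data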;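 also: 0% = plate median of compound wells and 100% = probe without SIAE protein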
Target sequence (Q9HAT2 whole entry, looked up): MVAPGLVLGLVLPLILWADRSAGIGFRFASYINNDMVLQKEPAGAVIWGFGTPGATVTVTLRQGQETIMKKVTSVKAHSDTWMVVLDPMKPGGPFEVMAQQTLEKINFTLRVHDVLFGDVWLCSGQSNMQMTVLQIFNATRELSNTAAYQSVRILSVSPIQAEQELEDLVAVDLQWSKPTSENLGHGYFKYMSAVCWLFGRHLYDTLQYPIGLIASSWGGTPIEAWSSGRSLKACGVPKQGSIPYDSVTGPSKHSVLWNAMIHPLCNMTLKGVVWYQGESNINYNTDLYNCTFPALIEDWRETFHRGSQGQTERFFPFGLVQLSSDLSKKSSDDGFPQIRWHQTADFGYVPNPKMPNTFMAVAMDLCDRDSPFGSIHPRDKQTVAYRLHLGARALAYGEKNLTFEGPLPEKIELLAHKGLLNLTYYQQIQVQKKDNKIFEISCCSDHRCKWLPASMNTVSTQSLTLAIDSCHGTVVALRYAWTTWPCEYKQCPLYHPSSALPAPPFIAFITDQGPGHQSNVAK
rCAG binder: r(CAG) repeat RNA binding; TO-PRO-1 dye displacement fluorescence; inhibition, % at 3 µM; hit rate 1.3% among 370,000; AID 651821;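 active = inhibition above the plate cutoff, the mean of all test compounds on that plate plus 3 SD, cut at about 35% in these data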;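 also: 0% = DMSO alone and 100% = 100 µM mitoxantrone as full dye displacement; higher means more dye released from RNA so lower well fluorescence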
PRMT1 confirm: PRMT1 (human) inhibition, FP confirmation | shares compounds with PRMT1 inh | recombinant His-PRMT1, activity-based probe fluorescence polarization | inhibition, % at 2.79 µM | hit rate 42% among 3,300 | AID 687036;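 active = mean inhibition across replicates above the hit cutoff derived for the earlier primary screen, cut at about 22% in these data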
An asterisk follows results filed as active; / = no result shown.

SMILES | ABHD4 inh | HTRA1 inh | PRMT1 inh | SIAE primary | rCAG binder | PRMT1 confirm
Oc1ccc(N2CCN(c3ncnc4sc(-c5ccccc5)cc34)CC2)cc1 | 27 | 20 | 32* | 6 | 15 | 15
COCCCN1CCc2[nH]c(=S)[nH]c(=O)c2C1 | 6 | 2 | -1 | 13 | -2 | /
CCC1(C)Cc2c(C#N)c(N)sc(=S)c2CO1 (stereo not drawn) | 4 | 10 | 28* | -1 | 9 | 27*
CSc1nc(N(C)CCO)c2sc3nc(-c4ccco4)c4c(c3c2n1)CCC4 | / | 7 | / | / | / | /
CCN1CC=C2C(C#N)=C(N)C(C#N)(C#N)C(CCc3ccccc3)C2C1 (stereo not drawn) | 34* | 28 | 49* | 15 | -24 | 25*
CC1CCN(S(=O)(=O)c2ccc3c(c2)N(C)C(=O)CC(=O)N3C)CC1 | 1 | 9 | 47* | -4 | 2 | 44*
CCN(C(=O)C1CCCN1S(=O)(=O)c1cccnc1)c1ccccc1 (stereo not drawn) | -10 | / | -4 | 2 | 1 | /
COc1ccc(NC(=S)NNS(=O)(=O)c2ccc3ccccc3c2)c(OC)c1 | 10 | 1 | 27* | 3 | 14 | 13
O=C1CCCN1C1CCN(Cc2ccccc2)S(=O)(=O)N1 (stereo not drawn) | -3 | / | 4 | 1 | 1 | /
CC(=O)NCCN=Cc1sc2ccccc2c1O | -3 | -4 | 40* | -7 | -3 | 30*
C=CCn1c(SCC(=O)NC(=O)c2cccc([N+](=O)[O-])c2)nnc1-c1ccccc1F | -2 | 3 | -3 | 3 | 2 | /
Cc1cc(/C=N/NC(N)=S)c(O)c(/C=N/NC(N)=S)c1 | 15 | 24 | 75* | 13 | -442 | 82*
Cc1cnc(NC(=O)Cc2ccc(S(=O)(=O)N3CCOCC3)s2)s1 | 4 | -6 | 38* | 3 | 3 | 12
CCCCn1c(N)c(N(CCOC)C(=O)C2CCN(C(=O)c3ccc(Cl)cc3)CC2)c(=O)[nH]c1=O | 1 | -2 | -10 | -4 | -5 | /
COc1ccc(NS(=O)(=O)c2cccc(C(=O)N3CCCC(C)C3)c2)cc1 (stereo not drawn) | 6 | -2 | 2 | 8 | -3 | /
O=C(COC(=O)c1cnccn1)c1ccc([N+](=O)[O-])cc1 | 7 | 3 | 47* | 4 | 2 | 60*
Cc1ccc(C(=O)N2CCCCC2)cc1NC1=C(Cl)C(=O)N(Cc2ccccc2)C1=O | 10 | -19 | 1 | -3 | 2 | /
Cc1ccc(-c2nn(Cc3ccccc3)cc2/C=C/C(=O)O)cc1 | 9 | -4 | 1 | -2 | 3 | /
CC(=O)Nc1nc(=O)c2ccccc2s1 | 2 | 8 | 44* | 12 | -2 | 33*
COc1cc2c(cc1OC)[N+]([O-])=C(c1ccccc1)C2=O | 7 | / | -1 | 6 | 3 | /
Cn1ccnc1C(O)c1ccccc1 (stereo not drawn) | 3 | -4 | 3 | -8 | -2 | /
NS(=O)(=O)c1cccc(C(=O)NC2CCSc3ccccc32)c1 (stereo not drawn) | -4 | -7 | 0 | 3 | 4 | /
Cc1ccc(C2C(C(=O)c3ccco3)=C(O)C(=O)N2c2nnc(C)s2)cc1 (stereo not drawn) | 5 | 5 | 30* | 1 | -4 | 5
CC(=O)NC(c1ccc(F)cc1)c1cccnc1 (stereo not drawn) | 0 | 5 | 5 | -1 | 1 | /
C[C@]12Cc3ccccc3C1CC1=N[C@@H](c3ccccn3)O[C@@]13C[C@@H]2C(=O)N3C1CCN(Cc2ccccc2)CC1 (stereo partly drawn) | 5 | / | -2 | 6 | 2 | /
SMILES | ABHD4 inh | HTRA1 inh | PRMT1 inh | SIAE primary | rCAG binder | PRMT1 confirm
Nc1cc(=O)[nH]c(SCC(=O)Nc2ccc3c(c2)CCC3)n1 | -10 | -13 | 7 | -12 | 11 | /
COc1ccc2nc(Nc3ccc4c(c3)OCO4)sc2c1 | 15 | 10 | 0 | 7 | 10 | /
CCN(CC)c1ccc(N)cc1S(=O)(=O)Nc1ccc(OC)cc1 | 3 | 7 | 7 | 4 | 2 | /
NC(=O)SCC(=O)Nc1cccc(Cl)c1 | -5 | -7 | 73* | -3 | 5 | 101*
CN(C(=S)Nc1ccccc1)c1ccccc1 | 8 | -1 | -2 | 2 | -1 | /
O=C(/C=C/c1ccccc1[N+](=O)[O-])N1CCc2ccccc2C1 | 1 | -13 | 0 | -2 | 10 | /
Nc1c(C(=O)N2CCOCC2)sc2nc(N3CCOCC3)c3c(c12)CCCC3 | 8 | 1 | 34* | -1 | -3 | 12
COc1ccc(-c2cc(CNc3nc(NC(C)C)nc4cc(-c5ccccc5)sc34)on2)cc1 | 4 | / | -5 | 13 | 8 | /
Clc1ccccc1-c1cnc2sc(NCc3ccc4c(c3)OCO4)nn12 | -9 | / | 0 | -5 | 8 | /
CC1(C)N=C(SCC(=O)Nc2ccc(Cl)cc2)C(c2ccc(Cl)cc2)=N1 | -28 | -38 | 28* | -24 | 0 | 11
COCCN1CSC(=S)N(Cc2ccco2)C1 | 1 | 6 | 13 | -1 | 4 | /
O=C(O)CN1C(=O)/C(=C/c2ccc(N3CCCCC3)o2)SC1=S | 8 | -4 | 38* | -2 | 25 | 37*
COc1cc2c(cc1OC)C(c1ccccc1O)N(C1CC(=O)N(c3ccccc3)C1=O)CC2 (stereo not drawn) | -11 | -9 | 83* | -5 | 9 | 19
CCCC(=O)Nc1cc(OC)c(NC(=S)Nc2cccc(C)c2)cc1OC | 25 | 4 | 39* | 9 | 3 | -5
Cc1ccc2oc(C(=O)N(C)Cc3ccc(C)o3)c(C)c2c1 | 0 | -15 | 51* | 1 | 6 | 64*
O=c1oc2ccccc2cc1-c1csc(NN=C2CCCC2)n1 | 14 | -5 | 5 | 6 | 21 | /
O=C(NC1CCCCN(Cc2ccc(Cl)cc2)C1=O)c1ccc(COc2ccccc2)cc1 (stereo not drawn) | -2 | / | -1 | 3 | 11 | /
COc1ccccc1CN(C)C[C@H]1OCc2cnnn2CCCC(=O)N([C@H](C)CO)C[C@@H]1C | -4 | 1 | 3 | 3 | -1 | /
O=C(CC1CCCC1)N[C@H](C(=O)N1CCC[C@H]1C(=O)NCc1ccccc1)c1ccccc1 | 9 | / | 6 | -6 | 1 | /
CCC(Sc1nccn1C)C(=O)Nc1ccc(Cl)cn1 (stereo not drawn) | -2 | 8 | 0 | 0 | -2 | /
CN(C)CCN(C(=O)c1ccc(S(=O)(=O)N2CCc3ccccc32)cc1)c1nc2ccc(F)cc2s1 | -11 | -26 | 50* | -5 | 25 | 1
Cc1cc(C)c2sc(C)[n+](CCCS(=O)(=O)[O-])c2c1 | -1 | 2 | 51* | -3 | 13 | 32*
CCCNC(=O)Cn1sc2nc(C)cc(C)c2c1=O | 8 | 3 | 93* | 1 | -1 | 94*
C1=C(c2ccc(-c3ccccc3)cc2)Nc2ncnn2C1c1ccco1 (stereo not drawn) | -8 | -14 | 39* | -12 | -10 | 22*
